Test [1] concerns Mus musculus. The test is described as follows: Evaluated in vivo for their ability to decrease plasma glucose levels in diabetic C57BL/KsJ db/db mouse at a dose 100 mg/kg/day.([…]). The test is classed as functional. The gist of the method: (§1)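 Diabetic db/db or ob/ob mice dosed orally once daily for 4 days. Plasma glucose and insulin reported as percent change from a vehicle-treated group. 4-6 mice per group. Significance set at p < 0.05 or p < 0.01 versus vehicle; NS means generally less than -15% change.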

The target in test [2] is T1, Tyrosine-protein phosphatase non-receptor type 1 (Rattus norvegicus) (UniProt P20417).
T1 sequence (whole entry): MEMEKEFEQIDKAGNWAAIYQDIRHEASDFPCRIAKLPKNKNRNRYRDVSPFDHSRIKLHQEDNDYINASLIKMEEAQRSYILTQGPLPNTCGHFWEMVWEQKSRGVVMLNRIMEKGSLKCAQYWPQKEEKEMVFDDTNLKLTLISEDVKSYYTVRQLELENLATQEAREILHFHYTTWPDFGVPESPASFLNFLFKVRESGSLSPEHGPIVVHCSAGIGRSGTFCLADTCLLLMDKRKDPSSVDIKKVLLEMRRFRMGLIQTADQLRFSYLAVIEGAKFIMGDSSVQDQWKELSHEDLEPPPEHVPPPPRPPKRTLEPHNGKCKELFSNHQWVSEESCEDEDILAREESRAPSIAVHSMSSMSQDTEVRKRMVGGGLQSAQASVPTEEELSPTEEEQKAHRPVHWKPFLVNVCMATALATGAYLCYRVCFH
The test is described as follows: Inhibition of PTPase activity in rat hepatic membrane at a concentration of 250 uM using pNPP as the substrate. It is filed as cell membranes. Conditions: Liver. The gist of the method: (§2)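 Liver membranes from male Sprague-Dawley rats (100-150 g), about 30 µg protein per well. Preincubated 10 min at 37 °C with compound in 1.25% DMSO in 50 mM HEPES pH 7.4. Then 6.33 mM pNPP for 30 min at 37 °C, stopped with NaOH. p-Nitrophenol read at 410 nm. Run in triplicate. Reported as percent of untreated control.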

Test [3] deals with Mus musculus. The test is described as follows: Evaluated for their ability to decrease plasma insulin levels in mouse at a dose 100 mg/kg/day.; NS is non significant. It is filed as functional, organism-based. The gist of the method: as §1
Test [4] deals with T2, Tyrosine-protein phosphatase non-receptor type 1 (Rattus norvegicus, UniProt P20417).
T2 sequence (P20417 whole entry): T1 sequence (whole entry)
The test is described as follows: Inhibition of PTPase activity in rat hepatic membrane at a concentration of 50 uM using pNPP as the substrate. The test is classed as cell membranes, Liver. The method, boiled down:
as §2

The subject of test [5] is Mus musculus. The test is described as follows: Evaluated in vivo for their ability to decrease plasma glucose levels in diabetic C57BL/KsJ ob/ob mouse at a dose 100 mg/kg/day; NS is non significant. It is filed as functional, organism-based. The gist of the method:
as §1

Test [6] deals with T1, Tyrosine-protein phosphatase non-receptor type 1 (Rattus norvegicus). The test is described as follows: Inhibition of PTPase activity using recombinant r-PTP1B as the enzyme and IR-triphosphopeptide as substrate at 50 uM. The method, boiled down:
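Rat recombinant PTP1B in 33 mM TRIS-HCl, 2 mM EDTA, 50 mM β-mercaptoethanol, pH 7.4 (about 1000-2000 nmol/min/mg). Preincubated 10 min at 37 °C with or without compound in HEPES buffer pH 7.4. Released phosphate read by malachite green-ammonium molybdate at 650 nm against a phosphate standard. Quadruplicates. IC50 by four-parameter logistic fit.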

The test system of test [7] is Mus musculus. The test is described as follows: Evaluated in vivo for their ability to decrease plasma glucose levels in diabetic C57BL/KsJ ob/ob mouse at a dose 100 mg/kg/day. The test is classed as functional. The method, boiled down:
(§3)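 Mice dosed orally once daily for 4 days; plasma glucose and insulin measured and expressed as percent change versus a vehicle-treated group (mean ± SE, 4-6 mice/group). NS is generally less than -15% change. Significance is versus vehicle-treated mice.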

For test [8], the system named is Mus musculus. The test is described as follows: Evaluated for their ability to decrease plasma insulin levels in mouse at a dose 100 mg/kg/day. **p indicates <0.01. It is filed as functional. The gist of the method:
as §3

For test [9], the target named is T1, Tyrosine-protein phosphatase non-receptor type 1 (Rattus norvegicus). The test is described as follows: Inhibition of Protein-tyrosine phosphatase 1B activity in rat hepatic membrane at a concentration of 50 uM using pNPP as the substrate. The test is classed as cell membranes. Conditions: Liver. The gist of the method:
as §2

Test [10] has as its system Mus musculus. The test is described as follows: Evaluated in vivo for their ability to decrease plasma glucose levels in diabetic C57BL/KsJ ob/ob mouse at a dose 100 mg/kg/day; **p indicates <0.01. It is filed as functional. The gist of the method: as §3
For test [11], the target named is T3, Tyrosine-protein phosphatase non-receptor type 1 (Homo sapiens) (UniProt P18031).
T3 sequence (whole entry): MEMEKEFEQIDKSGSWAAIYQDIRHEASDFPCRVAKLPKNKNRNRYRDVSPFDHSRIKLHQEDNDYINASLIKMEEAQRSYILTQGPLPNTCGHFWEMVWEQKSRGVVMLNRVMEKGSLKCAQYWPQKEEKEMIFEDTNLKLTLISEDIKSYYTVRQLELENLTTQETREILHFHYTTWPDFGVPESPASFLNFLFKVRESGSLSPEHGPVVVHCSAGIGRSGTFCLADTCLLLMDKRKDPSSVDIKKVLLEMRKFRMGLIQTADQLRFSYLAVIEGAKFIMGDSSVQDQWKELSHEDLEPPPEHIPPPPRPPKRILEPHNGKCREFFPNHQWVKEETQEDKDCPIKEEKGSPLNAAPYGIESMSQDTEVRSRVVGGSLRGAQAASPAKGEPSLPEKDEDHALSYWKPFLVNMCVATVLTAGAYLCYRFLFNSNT
The test is described as follows: % inhibition of PTPase activity, recombinant human Protein-tyrosine phosphatase 1B as the enzyme at a concentration 50 uM. The gist of the method:
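Human recombinant PTP1B (321 aa form) dephosphorylating IR-triphosphopeptide (pY1146/1150/1151), 50 µM final. Run as for the rat enzyme: 10 min preincubation with compound at 37 °C, pH 7.4, then 30 min reaction at 37 °C. Phosphate read by malachite green-ammonium molybdate at 650 nm. Quadruplicates. IC50 by four-parameter logistic regression.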

Test [12] addresses T1, Tyrosine-protein phosphatase non-receptor type 1 (Rattus norvegicus). The test is described as follows: Inhibition of PTPase activity using recombinant Protein-tyrosine phosphatase 1B as the enzyme and IR-triphosphopeptide as substrate at 50 uM. The method, boiled down:
(§4)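 Recombinant rat PTP1B (human 321-aa form assayed the same way), activity about 1000-2000 nmol/min/mg, preincubated with compound for 10 min at 37 °C in HEPES pH 7.4. The reaction is started with 50 µM triphosphorylated insulin receptor 1142-1153 dodecapeptide and run 30 min at 37 °C. Released phosphate read by malachite green-molybdate at 650 nm, in quadruplicate. Result is percent inhibition versus control.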

In test [13] the test system is Mus musculus. The test is described as follows: Evaluated for their ability to decrease plasma insulin levels in mouse at a dose 100 mg/kg/day; **p indicates <0.01. The test is classed as functional. The method, boiled down: as §3
For test [14], the system named is Mus musculus. The test is described as follows: Evaluated in vivo for their ability to decrease plasma glucose levels in diabetic C57BL/KsJ db/db mouse at a dose 100 mg/kg/day. *p indicates <0.05. It is filed as functional. The gist of the method: as §3
For test [15], the system named is Mus musculus. The test is described as follows: Evaluated in vivo for their ability to decrease plasma glucose levels in diabetic C57BL/KsJ ob/ob mouse at a dose 100 mg/kg/day, **p indicates <0.01. The test is classed as functional. The method, boiled down:
as §3

Test [16] concerns the target T1, Tyrosine-protein phosphatase non-receptor type 1 (Rattus norvegicus). The test is described as follows: Inhibition of PTPase activity using recombinant r-PTP1B as the enzyme and IR-triphosphopeptide as substrate at 10 uM. The method, boiled down:
as §4

Test [17] has the same target. The test is described as follows: Inhibition of PTPase (PTP1B) activity in rat hepatic membrane at 50 uM concentration, using pNPP as the substrate. The test is classed as cell membranes. To be noted: Liver. The gist of the method: as §2
Test [18] deals with Mus musculus. The test is described as follows: Evaluated for their ability to decrease plasma insulin levels in mouse at a dose 100 mg/kg/day,**p indicates <0.01. It is filed as functional. The method, boiled down:
as §3

Test [19] relates to Mus musculus. The test is described as follows: Evaluated for their ability to decrease plasma insulin levels in mouse at a dose 100 mg/kg/day.([…]). It is filed as functional. The gist of the method: as §1
Test [20] concerns the target T1, Tyrosine-protein phosphatase non-receptor type 1 (Rattus norvegicus). The test is described as follows: IC50 for PTPase activity, recombinant r-PTP1B as the enzyme .
The test system of test [21] is Mus musculus. The test is described as follows: Evaluated for their ability to decrease plasma insulin levels in mouse at a dose 100 mg/kg/day; NS=not significant. It is filed as functional, organism-based. The gist of the method:
as §1

Activity calls are given as the source filed them. No cut-off for these calls is given here.

Here are results for seven molecules from ChEMBL document CHEMBL1132971, “New azolidinediones as inhibitors of protein tyrosine phosphatase 1B with antihyperglycemic properties” (J Med Chem, 2000).

The molecule `Cc1c(C)c2c(c(C)c1O)CCC(C)(COc1ccc(CC3SC(=O)NC3=O)cc1)O2` (configuration not stated) [TROGLITAZONE] displayed a Decrease in [1] of 34%. The inhibition in test [2] was found to be 29%.

For `Cc1oc(-c2ccc(C(F)(F)F)cc2)nc1COc1cccc(/C(=C/Cn2oc(=O)[nH]c2=O)C(C)(C)C)c1`, the Decrease result in test [3] and in [5] was “inactive” throughout. Besides, the Inhibition % in [4] came to 24%. In test [6], the inhibition was determined as 0.6%.

For the molecule `Cc1oc(-c2ccc(C(F)(F)F)cc2)nc1COc1cccc(/C(=C/Cn2oc(=O)[nH]c2=O)Cc2ccccc2)c1`, the Decrease is given as 23% in test [7] and 46% in test [8]. Moreover, the inhibition in test [6] was determined as 0.8%.

For the molecule `CCC/C(=C\Cn1oc(=O)[nH]c1=O)c1cccc(OCc2nc(-c3ccc(C(F)(F)F)cc3)oc2C)c1`, the inhibition worked out at 58% in test [9], 1.9% in [11] and 2% in test [12]. In addition, the Decrease in test [10] stood at 58%; in test [13], 82%; in [14], 59%.

Consider `Cc1oc(-c2ccc(C(F)(F)F)cc2)nc1COc1cccc(C#CC(C)n2oc(=O)[nH]c2=O)c1` (configuration not stated), for which the Decrease in [15] was 32%; in test [14], 30%; in test [18], 91%. Further, the inhibition was determined as 47% in [16] and 56% in test [17].

For `Cc1oc(-c2ccc(C(F)(F)F)cc2)nc1COc1cccc(/C(I)=C/Cn2oc(=O)[nH]c2=O)c1`, the Decrease in test [1] was 38%; in [19], 64%. Moreover, the IC50 in test [20] stood at 1800 nM. Further, in test [17], the inhibition was found to be 51%.

Regarding `CCCCCCCC/C(=C\Cn1oc(=O)[nH]c1=O)c1cccc(OCc2nc(-c3ccc(C(F)(F)F)cc3)oc2C)c1`, in [1], the Decrease was 43%. The Decrease entry in test [21] is “inactive”. In addition, the IC50 in [20] is 400 nM.
